# Data: ChEMBL document CHEMBL1821569, “Synthesis of novel 1,2,5-trisubstituted benzimidazoles as potential antitumor agents” (2011)
# Experiments:
# Format in all cases: functional
# EKVX = assay: Antitumor activity against human EKVX cells after 48 hrs by SRB assay
# In short: (§1)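 NCI 60-cell-line secondary screen. Cells were exposed continuously to drug for 48 h at five concentration levels (100, 10, 1.0, 0.1 and 0.01). Growth was estimated by sulforhodamine B protein staining. GI50 is the concentration giving a 50% reduction in net protein increase versus untreated control cells over the incubation. TGI (total growth inhibition) and LC50 (50% cell kill) were also derived.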
# MOLT-4 = assay: Antitumor activity against human MOLT4 cells after 48 hrs by SRB assay; details: MOLT-4, 48 h; in short: as §1
# RPMI-8226 = assay: Antitumor activity against human RPMI8226 cells after 48 hrs by SRB assay; details: RPMI-8226, 48 h; in short: as §1
# NCI-H522 = assay: Antitumor activity against human NCI-H522 cells after 48 hrs by SRB assay; details: NCI-H522, 48 h; in short: as §1
# K562 = assay: Antitumor activity against human K562 cells after 48 hrs by SRB assay; details: K562, 48 h; in short: as §1
# NCI-H322M = assay: Antitumor activity against human NCI-H322M cells after 48 hrs by SRB assay; in short: as §1
# A549 = assay: Antitumor activity against human A549 cells after 48 hrs by SRB assay; details: A549, 48 h; in short: as §1
# HCT-15 = assay: Antitumor activity against human HCT15 cells after 48 hrs by SRB assay; details: HCT-15, 48 h; in short: as §1
# SF-295 = assay: Antitumor activity against human SF295 cells after 48 hrs by SRB assay; details: SF-295, 48 h; in short: as §1
# SF-268 = assay: Antitumor activity against human SF268 cells after 48 hrs by SRB assay; details: SF-268, 48 h; in short: as §1
# SNB-19 = assay: Antitumor activity against human SNB19 cells after 48 hrs by SRB assay; details: SNB-19, 48 h; in short: as §1
# SNB-75 = assay: Antitumor activity against human SNB75 cells after 48 hrs by SRB assay; details: SNB-75, 48 h; in short: as §1
# LOX IMVI = assay: Antitumor activity against human LOXIMVI cells after 48 hrs by SRB assay; in short: as §1
# Malme-3M = assay: Antitumor activity against human MALME-3M cells after 48 hrs by SRB assay; in short: as §1
# MDA-MB-435 = assay: Antitumor activity against human MDA-MB-435 cells after 48 hrs by SRB assay; details: MDA-MB-435, 48 h; in short: as §1
# SK-MEL-5 = assay: Antitumor activity against human SK-MEL-5 cells after 48 hrs by SRB assay; details: SK-MEL-5, 48 h; in short: as §1
# UACC-257 = assay: Antitumor activity against human UACC257 cells after 48 hrs by SRB assay; details: UACC-257, 48 h
# In short: (§2)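 NCI 60-cell-line secondary screen. Continuous 48 h exposure at five concentration levels. Cell growth estimated by sulforhodamine B protein staining. GI50 taken as the concentration giving 50% reduction in net protein increase relative to untreated control cells over the incubation. TGI (total growth inhibition) and LC50 (50% cell kill) were also derived.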
# UACC-62 = assay: Antitumor activity against human UACC62 cells after 48 hrs by SRB assay; details: UACC-62, 48 h; in short: as §2
# M14 = assay: Antitumor activity against human M14 cells after 48 hrs by SRB assay; details: M14, 48 h; in short: as §1
# SK-MEL-28 = assay: Antitumor activity against human SK-MEL-28 cells after 48 hrs by SRB assay; details: SK-MEL-28, 48 h; in short: as §1
# OVCAR-8 = assay: Antitumor activity against human OVCAR8 cells after 48 hrs by SRB assay; details: OVCAR-8, 48 h; in short: as §1
# OVCAR-5 = assay: Antitumor activity against human OVCAR5 cells after 48 hrs by SRB assay; details: OVCAR-5, 48 h; in short: as §1
# CAKI-1 = assay: Antitumor activity against human Caki1 cells after 48 hrs by SRB assay; details: CAKI-1, 48 h; in short: as §1
# RXF 393 = assay: Antitumor activity against human RXF393 cells after 48 hrs by SRB assay; details: RXF 393, 48 h; in short: as §1
# TK-10 = assay: Antitumor activity against human TK10 cells after 48 hrs by SRB assay; details: TK-10, 48 h; in short: as §2
# UO-31 = assay: Antitumor activity against human UO31 cells after 48 hrs by SRB assay; details: UO-31, 48 h; in short: as §2
# 786-0 = assay: Antitumor activity against human 786-0 cells after 48 hrs by SRB assay; details: 786-0, 48 h; in short: as §1
# MDA-MB-231 = assay: Antitumor activity against human MDA-MB-231 cells after 48 hrs by SRB assay; details: MDA-MB-231, 48 h; in short: as §1
# BT-549 = assay: Antitumor activity against human BT549 cells after 48 hrs by SRB assay; details: BT-549, 48 h; in short: as §1
# T47D = assay: Antitumor activity against human T47D cells after 48 hrs by SRB assay; in short: as §2
# MDA-MB-468 = assay: Antitumor activity against human MDA-MB-468 cells after 48 hrs by SRB assay; details: MDA-MB-468, 48 h; in short: as §1
# [1] = read-out: LC50 (the source's name)
compound,measurement,setting,value
COC(=O)c1ccc2c(c1)nc(-c1cc3ccccc3[nH]c1=O)n2-c1cc(C(C)(C)C)[nH]n1,GI50,EKVX,5.8 µM
same,LC50 (50% cell kill),EKVX,> 100 µM
same,TGI,EKVX,> 100 µM
same,GI50,MOLT-4,0.445 µM
same,LC50 (50% net cell kill),MOLT-4,> 100 µM
same,TGI,MOLT-4,> 100 µM
same,GI50,RPMI-8226,0.167 µM
same,TGI,RPMI-8226,0.987 µM
same,CC50,RPMI-8226; [1],> 100 µM
same,GI50,NCI-H522,0.928 µM
same,LC50 (50% cell kill),NCI-H522,> 100 µM
same,TGI,NCI-H522,> 100 µM
same,GI50,K562,1.73 µM
same,TGI,K562,> 100 µM
same,CC50,K562; [1],> 100 µM
same,GI50,NCI-H322M,0.929 µM
same,LC50 (50% cell kill),NCI-H322M,> 100 µM
same,TGI,NCI-H322M,> 100 µM
same,GI50,A549,> 100 µM
same,TGI,A549,> 100 µM
same,CC50,A549; [1],> 100 µM
same,LC50 (50% cell kill),HCT-15,> 100 µM
same,TGI,HCT-15,> 100 µM
same,GI50,SF-295,1.23 µM
same,TGI,SF-295,25.5 µM
same,CC50,SF-295; [1],> 100 µM
same,GI50,SF-268,2.13 µM
same,TGI,SF-268,91.9 µM
same,CC50,SF-268; [1],> 100 µM
same,GI50,SNB-19,7.59 µM
same,TGI,SNB-19,> 100 µM
same,CC50,SNB-19; [1],> 100 µM
same,GI50,SNB-75,5.42 µM
same,TGI,SNB-75,41.5 µM
same,CC50,SNB-75; [1],> 100 µM
same,GI50,LOX IMVI,1.24 µM
same,CC50,LOX IMVI; [1],> 100 µM
same,GI50,Malme-3M,2.63 µM
same,TGI,Malme-3M,> 100 µM
same,CC50,Malme-3M; [1],> 100 µM
same,TGI,MDA-MB-435,> 100 µM
same,CC50,MDA-MB-435; [1],> 100 µM
same,GI50,SK-MEL-5,2.3 µM
same,TGI,SK-MEL-5,> 100 µM
same,CC50,SK-MEL-5; [1],> 100 µM
same,TGI,UACC-257,> 100 µM
same,CC50,UACC-257; [1],> 100 µM
same,TGI,UACC-62,> 100 µM
same,CC50,UACC-62; [1],> 100 µM
same,TGI,M14,> 100 µM
same,CC50,M14; [1],> 100 µM
same,TGI,SK-MEL-28,> 100 µM
same,CC50,SK-MEL-28; [1],> 100 µM
same,GI50,OVCAR-8,1.79 µM
same,TGI,OVCAR-8,> 100 µM
same,CC50,OVCAR-8; [1],> 100 µM
same,TGI,OVCAR-5,> 100 µM
same,CC50,OVCAR-5; [1],> 100 µM
same,GI50,CAKI-1,0.476 µM
same,TGI,CAKI-1,90.5 µM
same,CC50,CAKI-1; [1],> 100 µM
same,GI50,RXF 393,2.16 µM
same,TGI,RXF 393,8.86 µM
same,CC50,RXF 393; [1],> 100 µM
same,GI50,TK-10,16.9 µM
same,TGI,TK-10,55.8 µM
same,CC50,TK-10; [1],> 100 µM
same,GI50,UO-31,0.533 µM
same,TGI,UO-31,> 100 µM
same,CC50,UO-31; [1],> 100 µM
same,GI50,786-0,5.81 µM
same,TGI,786-0,> 100 µM
same,CC50,786-0; [1],> 100 µM
same,GI50,MDA-MB-231,4.13 µM
same,TGI,MDA-MB-231,> 100 µM
same,CC50,MDA-MB-231; [1],> 100 µM
same,GI50,BT-549,4.88 µM
same,TGI,BT-549,66.2 µM
same,CC50,BT-549; [1],> 100 µM
same,GI50,T47D,> 100 µM
same,TGI,T47D,> 100 µM
same,CC50,T47D; [1],> 100 µM
same,GI50,MDA-MB-468,20.5 µM
same,TGI,MDA-MB-468,> 100 µM
same,CC50,MDA-MB-468; [1],> 100 µM
